# Laboratory results taken from ChEMBL document CHEMBL1152544, “Inhibitory effect of beta-diketones and their metal complexes on TNF-alpha induced expression of ICAM-1 on human endothelial cells” (Bioorg Med Chem, 2009).
# Experiments:
# HUVEC [1] = test: Antiinflammatory activity in HUVEC assessed as inhibition of TNF-alpha-induced cell surface ICAM1 expression at 271.4 uM/ml preincubated before TNFalpha challenge measured after 16 hrs by ELISA; assay type: functional; details: Homo sapiens
# Method in brief: (§1)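 Primary umbilical-cord HUVEC in M-199 with 15% FCS were grown confluent on gelatinized plates. They were pretreated with compound in DMSO, then given TNF-α for 16 h. Cells were fixed in 1% glutaraldehyde (30 min, 4 °C) and blocked in 3% defatted milk (3 h, 37 °C). Detection used anti-ICAM-1 mAb overnight at 4 °C, then peroxidase secondary (3 h, 37 °C). Substrate was o-phenylenediamine in citrate pH 4.5, stopped with 2 N H2SO4, read at A490.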
# HUVEC [2] = test: Cytotoxicity against HUVEC after 24 hrs by MTT assay; assay type: cell-based; details: human
# Method in brief: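 Primary endothelial cells isolated from human umbilical cord, grown in M-199 with 15% fetal calf serum, L-glutamine, penicillin, streptomycin, amphotericin and endothelial-cell growth factor, and used after three passages. Cells exposed to vehicle (DMSO 0.25%) or a range of compound concentrations for 24 h. MTT added for the last 4 h, formazan dissolved in DMSO, absorbance read at 570 nm. Trypan blue exclusion also done.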
# HUVEC [3] = test: Cytotoxicity against HUVEC assessed as cell viability at 6.25 to 200 ug/mL after 24 hrs by MTT assay; assay type: cell-based; details: human
# Method in brief: (§2)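 Primary HUVEC were exposed for 24 h to compound or vehicle (DMSO alone, 0.25%). Medium was replaced with MTT for the final 4 h. Formazan was then dissolved in DMSO and read at 570 nm. Viability was also checked by trypan blue exclusion.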
# HUVEC [4] = test: Antiinflammatory activity in HUVEC assessed as inhibition of TNF-alpha-induced cell surface ICAM1 expression preincubated before TNFalpha challenge measured after 16 hrs by ELISA; assay type: functional, cell-based; details: Homo sapiens; method in brief: as §1
# HUVEC [5] = test: Antiinflammatory activity in HUVEC assessed as inhibition of TNF-alpha-induced cell surface ICAM1 expression at 60 ug/ml preincubated before TNFalpha challenge measured after 16 hrs by ELISA; assay type: functional; details: Homo sapiens; method in brief: as §1
# [6] = Cytotoxicity against HUVEC assessed as cell viability at 60 ug/mL after 24 hrs by MTT assay; assay type: cell-based; details: human, HUVEC cells; read-out: Activity; method in brief: as §2
# HUVEC [7] = test: Antiinflammatory activity in HUVEC assessed as inhibition of TNF-alpha-induced cell surface ICAM1 expression at 50 uM/ml preincubated before TNFalpha challenge measured after 16 hrs by ELISA; assay type: functional; details: Homo sapiens
Compound,inhibition at 271.4 µM (HUVEC [1]) [%],MTD (HUVEC [2]) [uM/ml],Activity (HUVEC [3]),IC50 (HUVEC [4]) [µg/mL],inhibition at 60 µg/mL (HUVEC [5]) [%],"viability at 24 h, 60 ug/mL [6] [%]",inhibition at 50 µM (HUVEC [7]) [%]
CC1=NN(c2ccccc2)C(=O)C1C(=O)c1ccccc1 (stereo not drawn),62,271.4,Non-toxic,36.3,75,95.8,
CC(=O)C1C(=O)N(c2ccccc2)N=C1c1ccccc1 (stereo not drawn),,,,,20,97.9,
Cc1[nH]n(-c2ccccc2)c(=O)c1C(=O)CC(C)(C)C,,,,,35,97.1,
CC1=NN(c2ccccc2)C(=O)C1C(=O)C(C)(C)C (stereo not drawn),,,,,60,96.1,
CC1=NN(c2ccccc2)C(=O)C1C(=O)c1ccco1 (stereo not drawn),,,,,55,96.2,
CC1=NN(c2ccccc2)C(=O)C1C(=O)CCC1CCCC1 (stereo not drawn),,,,,35,98.6,
COc1cc(/C=C/C(=O)CC(=O)/C=C/c2ccc(O)c(OC)c2)ccc1O [CURCUMIN],,50,,,,,90
